Shown are actives, neighbours in structure and some others; about 3% of the full set was active somewhere.
SENP7 inh: SENP7 protease inhibition; recombinant SENP7, Z-RLRGG-aminoluciferin luminescence, 40 min; inhibition, % at 5 µM; hit rate 1.5% among 330,000; AID 434973;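 active = inhibition above about 50% at the single test dose, limit read from the data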;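 also: plate controls were DMSO with enzyme for no effect and no enzyme buffer wells for full effect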
Target sequence (Q9BQF6 706-1050 limits assumed): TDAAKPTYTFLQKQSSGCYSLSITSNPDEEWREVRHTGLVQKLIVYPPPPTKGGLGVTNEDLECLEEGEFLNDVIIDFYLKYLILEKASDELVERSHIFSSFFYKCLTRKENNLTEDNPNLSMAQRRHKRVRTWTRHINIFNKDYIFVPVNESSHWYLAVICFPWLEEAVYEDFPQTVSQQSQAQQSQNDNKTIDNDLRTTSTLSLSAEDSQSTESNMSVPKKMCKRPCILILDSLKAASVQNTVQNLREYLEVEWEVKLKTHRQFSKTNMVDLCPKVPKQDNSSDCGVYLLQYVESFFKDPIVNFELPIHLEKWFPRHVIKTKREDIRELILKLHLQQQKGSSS
SENP8 block-1: SENP8 (human) protease inhibition | inhibition, % at 20 µM | recombinant SENP8, Nedd8 substrate fluorescence | AID 602440 | hit rate 0.64% among 360,000 | Q96LD8; in the data active = inhibition mostly above about 40%, no sharp cut-off; inactive = mostly below about 27%
SENP8 block-2: SENP8 protease inhibition; hit rate 1.2% among 330,000; AID 2540; inhibition, % at 10 µM; purified SENP8, Z-RLRGG-aminoluciferin cleavage, luminescence; Q96LD8; in the data active = inhibition above about 50%
UBC13 inh: inhibitors of human UBC13 polyubiquitin chain formation | AID 485273 | inhibition, % at 20 µM | TR-FRET | hit rate 0.47% among 330,000; in the data active = inhibition above about 45%, passing the limit was not always enough
SENP6 inh: blocks the human protease SENP6. inhibition, % at 10 µM. AID 2599. hit rate 1.8% among 330,000. Recombinant SENP6 catalytic domain, aminoluciferin luminescence;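 active = inhibition above about 50% at the single tested dose, limit read from the data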;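 also: plate controls were DMSO wells with enzyme for no effect and DMSO wells lacking enzyme for full effect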
Apaf1 inhib: human Apaf-1 inhibition | inhibition, % at 20 µM | O14727 | hit rate 0.71% among 330,000 | reconstituted apoptosome caspase-3 activity, DEVD-Rh110 fluorescence; active = inhibition of at least 40% at 20 µM;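 also: plate controls were DMSO wells for no effect and DEVD-CHO caspase inhibitor wells for full effect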
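System: Apoptosome proteins | Medium: Hepes pH 7.5 with detergent and BSA | Also added: Cytochrome c trigger plus (Z-DEVD)2-Rh110 caspase-3 substrate | Incubation: 30 min compound preincubation, 50 min activation, room temperature | Detection: Rhodamine 110 fluorescence at Ex 480/Em 540 nm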
Casp3 counter: inhibits human caspase-3 in UBC13 counter-screen; inhibition, % at 20 µM; hit rate 4% among 1,400; Recombinant caspase-3, Caspase-Glo 3/7 luminescence, 60 min; shares compounds with UBC13 inh;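 active = mean inhibition across replicates above about 26%, limit read from the data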;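 also: plate controls were DMSO with caspase-3 for no effect and DMSO wells lacking enzyme for full effect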
UBC13 conf: human UBC13 polyubiquitin inhibition, confirmed | shares compounds with UBC13 inh | UBC13 polyubiquitination, TR-FRET, biochemical | inhibition, % at 10 µM | hit rate 68% among 1,400 | AID 488859; in the data active = inhibition above about 45%
* marks the source's active call; other numbers are inactive results; i = inactive; · = not tested or not shown.

SMILES | SENP7 inh | SENP8 block-1 | SENP8 block-2 | UBC13 inh | SENP6 inh | Apaf1 inhib | Casp3 counter | UBC13 conf
Cn1c(=O)c2c(ncn2Cc2ccc(Cl)cc2)n(C)c1=O | 2 | 7 | 4 | 57* | 5 | 3 | -6 | 53*
O=C(Cc1ccccc1)NCc1cccnc1 | 2 | 18 | -8 | -1 | -12 | 1 | · | ·
C#CCOCCOCCOCCNc1nc(N2CCN(C(=O)[C@H]([C@@H](C)CC)n3cc(CCCN=C(N)N)nn3)CC2)nc(N2CCN(C(=O)[C@H](CCCCN)n3cc(CCCC)nn3)CC2)n1 | 5 | 12 | 0 | 71* | 6 | 22 | 0 | 47*
COCc1cc(=O)[nH]c(Nc2nc3ccc(C)cc3o2)n1 | 14 | -119 | -6 | 74* | 10 | 1 | 27* | 89*
O=C(CSCc1ccc([N+](=O)[O-])cc1)NN=C1CCCCCC1 | -1 | 8 | 6 | 91* | -25 | -8 | -2 | 105*
CC1(Cc2ccc(C(F)(F)F)nc2)C(=O)Nc2cc(-c3ccccc3Cl)ccc21 (centres undefined) | · | 13 | · | · | · | · | · | ·
Cc1ccc(-c2csc(C(O)c3cccc(Cl)c3)n2)cc1C (centres undefined) | · | 9 | · | · | · | · | · | ·
O=C(Cn1nc(CNc2ccc(Br)cc2)[n+]2c1CCCCC2)c1ccc([N+](=O)[O-])cc1 | 5 | 20 | -2 | 52* | 1 | 25 | 0 | 46*
CCC(=O)NC(=S)NNC(=O)c1ccc([N+](=O)[O-])cc1 | -13 | 12 | -11 | 68* | -5 | -3 | 4 | 87*
Cc1ccc(C(C(=O)NCC2CCCO2)N(C(=O)c2snc(C(N)=O)c2N)c2ccc(F)cc2)o1 (centres undefined) | 0 | -297 | -6 | 46* | -18 | 13 | -5 | 39
O=c1cc(CSc2nnc(Nc3ccccc3)s2)nc2sccn12 | -9 | -4 | -10 | -2 | -9 | 18 | · | ·
COc1ccc(CN2C[C@@H](CO)O[C@@H](n3cnc4c(NCc5ccco5)ncnc43)C2)cc1 | · | 8 | · | · | · | · | · | ·
O=C1Nc2ccccc2-n2nnnc2C1N1CCN(c2ccc(C(F)(F)F)cn2)CC1 (centres undefined) | · | 2 | · | · | · | · | · | ·
COc1ccc(-c2nn(-c3ccccc3)cc2/C=N/N=C(N)N)cc1OC | -3 | -412 | -13 | 51* | -22 | 30 | -5 | 67*
NS(=O)(=O)c1ccc(CCNC(=O)C2CCN(c3ncnc4c3nc3n4CCCCC3)CC2)cc1 | 14 | 6 | -8 | 55* | -17 | -8 | -7 | 59*
Cc1cc(N2CCN(C)CC2)nc2ccc(NC(=S)N3CCN(c4ccc(F)cc4)CC3)cc12 | 2 | -210 | -6 | 47* | -12 | -6 | -3 | 38
CCOc1ccc(Cl)cc1-c1cc(C(=O)NCc2cc(C(F)(F)F)cc(C(F)(F)F)c2)[nH]n1 | · | 14 | · | · | · | · | · | ·
Cc1cccc(OCc2n(CC(=O)OC3CC(C)CCC3C(C)C)c3ccccc3[n+]2C)c1 (centres undefined) | 5 | 2 | -11 | 59* | -11 | 50* | 6 | 92*
C#CCOCCOCCOCCNc1nc(N2CCN(C(=O)[C@H](CCCCN)n3cc(CN)nn3)CC2)nc(N2CCN(C(=O)[C@H](CCC(=O)O)n3cc([C@@H](N)CCCCN)nn3)CC2)n1 | -3 | 9 | 1 | 105* | -7 | 38 | -3 | 114*
O=C(NN=C1CCCCCC1)c1cc2ccccc2cc1O | 5 | -88 | 7 | 2 | 15 | 13 | · | ·
Cc1ccc(C(C(=O)NCC2CCCO2)N(C(=O)c2snc(C(N)=O)c2N)c2ccc3c(c2)OCCO3)cc1 (centres undefined) | 5 | -276 | -1 | 56* | -10 | 26 | 1 | 79*
COC(=O)C1=C(C)N(c2ccc(Cl)c(Cl)c2)C(=O)C1 | -1 | -6 | 1 | 5 | 5 | 6 | · | ·
NC(=O)c1c(NC(=O)c2ccccc2)sc2c1CCN(Cc1ccccc1)C2 | 0 | -402 | 2 | 19 | -8 | 9 | · | ·
NC(Cc1ccc(Cl)cc1)c1csc(Nc2ccc(C(F)(F)F)cn2)n1 (centres undefined) | · | -102 | · | · | · | · | · | ·
Cc1nc(SCC(=O)Nc2nc3ccccc3s2)c(C#N)c(C)c1C | 6 | 0 | 0 | -1 | -4 | 15 | · | ·
Cc1ccccc1N1C(=O)CC(N(O)c2ccccc2)C1=O (centres undefined) | 0 | 13 | 0 | -10 | -3 | 19 | · | ·
O=C(NCc1ccccc1)c1ccc(C(=O)NCc2ccccc2)cc1 | · | 15 | · | · | · | · | · | ·
